Bioassay records (PubChem)
TDP2 inh: blocks human TDP2 phosphodiesterase activity; O95551; recombinant TDP2, T5PNP hydrolysis, p-nitrophenol absorbance 415 nm; inhibition, % at 12.8 µM; 370,000 tested, 0.34% active; AID 720702;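 active means inhibition above the mean of all tested compounds plus 3 SD, set per campaign, cut at about 25% in these data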;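 further: 0% = DMSO with enzyme and 100% = buffer with substrate but no TDP2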
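Test system: human TDP2 enzyme; Input: 120 nM TDP2 per well; Buffer or medium: Mg2+-containing Tris-HCl buffer, pH 7.5; Reagent: 5 mM T5PNP; Dosing: 12.8 µM single point, 1% DMSO; Incubation: reaction 2 h, 37 °C; Detection: p-Nitrophenol epi absorbance; Read-out: % inhibition relative to enzyme-containing and enzyme-free wells; Replicates: single well per compound.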
LEDGF integ inh: blocks HIV-1 LEDGF/p75-dependent DNA integration; 370,000 tested, 0.64% active; TR-FRET IN-LEDGF/p75 DNA integration, Eu/Cy5; inhibition, % at 3.7 µM; AID 743269;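 active means inhibition above the screen-wide mean plus 3 SD, cut at about 13% in these data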;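 further: signal is the Cy5 over europium emission ratio at 671 and 618 nm; 0% = plate median of compound wells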
MBD2 DNA inh: inhibitors of human MBD2 binding to methylated oligonucleotide | TR-FRET | 370,000 tested, 0.31% active | inhibition, % at 4.4 µM | Q9UBB5; in the data active means inhibition above about 13%
Target sequence (Q9UBB5 whole entry, looked up): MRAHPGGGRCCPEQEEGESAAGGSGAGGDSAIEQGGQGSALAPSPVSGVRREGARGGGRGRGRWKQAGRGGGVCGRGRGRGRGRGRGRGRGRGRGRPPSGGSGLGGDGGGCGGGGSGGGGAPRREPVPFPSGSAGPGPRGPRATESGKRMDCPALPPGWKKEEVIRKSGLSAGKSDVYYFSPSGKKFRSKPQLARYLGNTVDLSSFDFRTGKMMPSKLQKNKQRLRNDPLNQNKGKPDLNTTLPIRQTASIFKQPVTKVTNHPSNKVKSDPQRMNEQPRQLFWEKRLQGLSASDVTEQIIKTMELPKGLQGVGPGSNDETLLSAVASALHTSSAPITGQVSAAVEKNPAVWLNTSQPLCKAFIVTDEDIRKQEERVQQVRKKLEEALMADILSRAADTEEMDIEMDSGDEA
UHRF1 MBD2 ctr: UHRF1 methyl-DNA binding inhibition. 370,000 tested, 0.75% active. Q96T88. inhibition, % at 4.4 µM. UHRF1 binding to methylated oligo, TR-FRET; in the data active means inhibition above about 21%;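 further: UHRF1 SRA domain binding a hemimethylated CpG hairpin DNA probe; 0% = median of test compound wells and 100% = reference inhibitor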
Rin1-Abl PPI inh: inhibitors of human Rin1-Abl protein interaction; TR-FRET Rin1/Abl binding, biochemical; inhibition, % at 7.35 µM; 360,000 tested, 0.4% active; P00519+Q13671; in the data active means inhibition above about 5%, passing the limit was not always enough
Rin1 Abl conf: confirmation of inhibitors of human Rin1-Abl interaction. AID 602124. 1,300 tested, 49% active. shares compounds with Rin1-Abl PPI inh. inhibition, % at 7.35 µM. TR-FRET Rin1-Abl binding, purified proteins; in the data active means inhibition above about 6.5%
GFP quencher: quenches GFP fluorescence, counter-screen for Rin1-Abl inhibitors. 1,300 tested, 8.5% active. inhibition, % at 6.75 µM. inhibitors/quenchers counterscreen. AID 602125. shares compounds with Rin1-Abl PPI inh; in the data active means inhibition above about 6.5%;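 further: ABL1-eGFP fusion protein alone without its partner RIN1-SBP; 0% = protein with vehicle and 100% = wells lacking protein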
GFP quench DR: quenches GFP in dose response, Rin1-Abl counter-screen | AID 602182 | 230 tested, under 10 active | GFP fluorescence interference/quenching counterscreen | IC50, µM | shares compounds with Rin1-Abl PPI inh; call rule not given here;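 further: ABL1-eGFP fusion protein alone without its RIN1 binding partner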
UHRF1 DNA bind: UHRF1 methyl-oligo binding inhibition as MBD2 counter-screen. shares compounds with MBD2 DNA inh. UHRF1 binding to methylated oligonucleotide, TR-FRET. inhibition, % at 4.4 µM. 1,000 tested, 25% active. AID 720530; in the data active means inhibition above about 21%;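 further: UHRF1 SRA domain binding a labeled hemimethylated CpG hairpin DNA; 0% = vehicle only and 100% = reference inhibitor with vehicle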
MBD2 DBD conf: MBD2-DBD methyl-DNA binding inhibition, TR-FRET confirmation; shares compounds with MBD2 DNA inh; TR-FRET MBD2-DBD binding to methylated oligonucleotide; inhibition, % at 4.4 µM; 1,000 tested, 26% active; AID 720531
TDP2 inh conf: human TDP2 inhibition, confirmation | shares compounds with TDP2 inh | recombinant human TDP2, absorbance read-out | inhibition, % at 12.8 µM | 1,100 tested, 22% active | AID 743263; in the data active means inhibition above about 25%;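 further: 0% = vehicle with enzyme and 100% = no enzyme buffer only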
IN multimer up: activates HIV-1 integrase multimerization in LEDGF counter-screen; shares compounds with LEDGF integ inh; TR-FRET HIV-1 integrase multimerization, biochemical; activation, % at 7.7 µM; 2,000 tested, 17% active; in the data active means activation above about 8.9%
TRFRET interf: TR-FRET optical interference, LEDGF/p75 integration counter-screen. shares compounds with LEDGF integ inh. TR-FRET optical interference counterscreen, HIV-1 IN multimerization. inhibition, % at 7.7 µM. 2,000 tested, under 10 active. AID 1053135;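 active means inhibition above the mean over all tested compounds plus 3 SD, which no compound reached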;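 further: 0% = integrase with antibodies and DMSO and 100% = antibodies without integrase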
LEDGF integ conf: confirmation of HIV-1 LEDGF/p75-dependent integration inhibitors | shares compounds with LEDGF integ inh | TR-FRET LEDGF/p75-dependent HIV-1 integration, biochemical | inhibition, % at 3.7 µM | 2,000 tested, 36% active
* = called active by the depositor; nt = no result given. Most compounds without a hit are left out; they make up all but 1.9% or so of the library. Unless noted, no stated cut-off is given here; in the data, active means inhibition above about 14%; inactive means the rest.

SMILES	TDP2 inh	LEDGF integ inh	MBD2 DNA inh	UHRF1 MBD2 ctr	Rin1-Abl PPI inh	Rin1 Abl conf	GFP quencher	IN multimer up	TRFRET interf	LEDGF integ conf	others
COC(=O)[C@]12C[C@H](CC(=O)NCc3cccs3)C(=O)N(Cc3ccccc3)C1=C[C@H](COCc1ccccc1)O[C@@H]2C	1	-6	1	0	nt	nt	nt	nt	nt	nt
CCN(CC)c1ccc(N=Cc2ccc(N(CC)CC)cc2O)cc1	8	15*	-7	-2	11*	0	-2	6	-22	-6
CCOc1cc(N2CCOCC2)c(OCC)cc1NC(C)C(=O)N1CCN(CC)CC1 (configuration not stated)	45*	63*	51*	91*	38*	1	0	2	-10	10	UHRF1 DNA bind=1;MBD2 DBD conf=-3
COc1cc(Br)c(C(=O)c2nccc3cc(OC)c(OC)cc23)cc1OC	91*	15*	14*	25*	6.0*	3	0	3	-10	75*	UHRF1 DNA bind=37*;MBD2 DBD conf=26*;TDP2 inh conf=56*
CC(C)N1CCCCC(NC(=O)c2cccs2)C1=O (configuration not stated)	-1	-3	5	5	nt	nt	nt	nt	nt	nt
COc1cc(C=c2c3ccccc3n3c2cc(-c2ccccc2)[n+]3C)cc(OC)c1OC	39*	29*	-2	7	14*	-4	3	3	-10	48*	TDP2 inh conf=43*
C/C=C(\C)C(=O)Nc1cccc(C2=NOC3(C2)C[C@H](C(N)=O)N(C(=O)c2cc([N+](=O)[O-])cc([N+](=O)[O-])c2)C3)c1 (some centres not stated)	10	-1	-3	-2	2	nt	nt	nt	nt	nt
COC1=CC(=O)c2c(ccc3ncnc(N)c23)C1=O	85*	53*	-6	6	17*	31*	3	7	-26	73*	GFP quench DR=>67;TDP2 inh conf=82*
O=C(CN1C(=O)CCSc2ccccc21)Nc1cccc(Cl)c1F	0	-3	-1	1	nt	nt	nt	nt	nt	nt
COc1cccc(C(c2c(C)[nH]n(-c3ccccc3)c2=O)c2c(C)[nH]n(-c3ccccc3)c2=O)c1OC	89*	21*	17*	18	6.4*	0	-2	3	-10	-2	UHRF1 DNA bind=2;MBD2 DBD conf=1;TDP2 inh conf=32*
COC(=O)[C@]12C[C@H](CC(=O)NCCc3ccccc3OC)C(=O)N(Cc3ccco3)C1=C[C@H](COCc1ccccc1)O[C@@H]2C	0	3	6	2	nt	nt	nt	nt	nt	nt
Cc1[nH]n(-c2ccccc2)c(=O)c1C(c1ccc(O)c([N+](=O)[O-])c1)c1c(C)[nH]n(-c2ccccc2)c1=O	89*	38*	15*	15	13*	-4	4	4	-19	-4	UHRF1 DNA bind=2;MBD2 DBD conf=-4;TDP2 inh conf=9
Cc1cc(C)cc(C(=O)OCCN2CCN(C3CN(Cc4cn(Cc5ccccc5F)nn4)S(=O)(=O)C3)CC2)c1 (configuration not stated)	-9	-1	8	15	nt	nt	nt	nt	nt	nt
Cc1cc2c(N)cccc2nn1	77*	73*	9	45*	12*	-7	1	8	-28	78*	TDP2 inh conf=57*
COP(=O)(CC(=O)O)C(CC(C)C)NC(=O)OCc1ccccc1 (configuration not stated)	3	-4	5	0	nt	nt	nt	nt	nt	nt
O=S1(=O)c2ccc(N3CCSCC3)cc2Oc2ccccc2CN1Cc1cn(Cc2ccccc2C(F)(F)F)nn1	-3	-1	-6	-5	nt	nt	nt	nt	nt	nt
Cc1ccc(Cn2cc(CN(C(C)(C)C)S(=O)(=O)c3ccccc3Br)nn2)cc1	1	-2	0	-3	nt	nt	nt	nt	nt	nt
C=C1c2cccc(O)c2C(O)=C2C(=O)[C@]3(O)C(O)=C(C(N)=O)C(=O)[C@@H](N(C)C)[C@@H]3[C@@H](O)[C@H]12	22	85*	91*	98*	23*	17*	12*	50*	-180	63*	UHRF1 DNA bind=21*;MBD2 DBD conf=9
COc1ccc(/C=N/NC(=O)c2cc(O)c(O)c(O)c2)cc1Cn1cc([N+](=O)[O-])cn1	4	69*	15*	28*	29*	29*	11*	54*	-270	87*	UHRF1 DNA bind=20;MBD2 DBD conf=14*
COc1ccc(CNCC#Cc2cccnc2)c(OC)c1	-3	-2	-5	-2	nt	nt	nt	nt	nt	nt
CCCCSc1nnc2[nH]c(=O)cc(N)n12	11	4	-6	0	3	nt	nt	nt	nt	nt
CCn1c(=O)cc(SCC(=O)NCCCN2CCC(C)CC2)c2ccccc21	4	4	0	-2	-15	nt	nt	nt	nt	nt
O=c1c(O)c(-c2ccc(O)c(O)c2)oc2cc(O)cc(O)c12	-5	89*	8	9	24*	16*	4	41*	-145	88*
CC1OC(Oc2c(-c3cc(O)c(O)c(O)c3)oc3cc(O)cc(O)c3c2=O)C(O)C(O)C1O (configuration not stated)	-7	39*	3	2	42*	45*	15*	41*	-146	53*
CN(C)[C@@H]1CCN(c2ccc3c(c2)O[C@@H]2CCN(C2)S3(=O)=O)C1	0	-3	0	2	nt	nt	nt	nt	nt	nt
